For assay [1], the target named is T1, wild type cytochrome bo3 (Escherichia coli, UniProt P0ABI8). Put plainly: steady state ubiquinol-1 oxidase activity. The assay is classed as biochemical, E. coli. Conditions: for pattern of inhibition: double-reciprocal plot vs ubiquinol-1.
For assay [2], the target named is T1, wild type cytochrome bo3. Put plainly: EPR of the semiquinone formed at the QH-site. The class given is biochemical, E. coli. As to conditions: excess (5-fold) of inhibitor. Summed up:
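Continuous-wave X-band EPR of wild-type enzyme purified in dodecylmaltoside, carrying bound ubiquinone-8 at the QH site. Enzyme was incubated with a 5-fold excess of test compound, at 50 μM enzyme in one series. Sample preparation followed earlier published methods.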

For assay [3], the target named is T1, wild type cytochrome bo3. Put plainly: HQNO binding monitored by fluorescence anisotropy. Further details: species or system E. coli. As to conditions: for Kd: read-out: Kd HQNO. (Polarisation of emitted light reports the rotation of a fluorescent probe.)
The target of assay [4] is wild type cytochrome bo3 (no bound Q8) (Escherichia coli, UniProt P0ABI8). Put plainly: HQNO binding monitored by fluorescence anisotropy. Further details: species or system E. coli. As to conditions: read-out: Kd HQNO. Summed up:
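Quinone-free enzyme was made by diluting ≥50-fold into 50 mM K2HPO4, 0.1% Triton X-100, pH 8.3, and binding to Ni-NTA for several hours at 4 °C. It was washed into dodecylmaltoside, eluted with 100 mM imidazole and dialysed. Enzyme was titrated into pH 8.3 dodecylmaltoside buffer holding fixed 1 μM test compound. Anisotropy was read at ex 341/em 480 nm against a ligand-free control, and fit with an independent-sites model.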

The target of assay [5] is T2, cytochrome bo3 D188A (Escherichia coli, UniProt P0ABI8, D188A). Put plainly: HQNO binding monitored by fluorescence anisotropy. Details: species or system E. coli. Conditions: read-out: Kd HQNO.
T2 sequence (P0ABI8 whole entry D188A): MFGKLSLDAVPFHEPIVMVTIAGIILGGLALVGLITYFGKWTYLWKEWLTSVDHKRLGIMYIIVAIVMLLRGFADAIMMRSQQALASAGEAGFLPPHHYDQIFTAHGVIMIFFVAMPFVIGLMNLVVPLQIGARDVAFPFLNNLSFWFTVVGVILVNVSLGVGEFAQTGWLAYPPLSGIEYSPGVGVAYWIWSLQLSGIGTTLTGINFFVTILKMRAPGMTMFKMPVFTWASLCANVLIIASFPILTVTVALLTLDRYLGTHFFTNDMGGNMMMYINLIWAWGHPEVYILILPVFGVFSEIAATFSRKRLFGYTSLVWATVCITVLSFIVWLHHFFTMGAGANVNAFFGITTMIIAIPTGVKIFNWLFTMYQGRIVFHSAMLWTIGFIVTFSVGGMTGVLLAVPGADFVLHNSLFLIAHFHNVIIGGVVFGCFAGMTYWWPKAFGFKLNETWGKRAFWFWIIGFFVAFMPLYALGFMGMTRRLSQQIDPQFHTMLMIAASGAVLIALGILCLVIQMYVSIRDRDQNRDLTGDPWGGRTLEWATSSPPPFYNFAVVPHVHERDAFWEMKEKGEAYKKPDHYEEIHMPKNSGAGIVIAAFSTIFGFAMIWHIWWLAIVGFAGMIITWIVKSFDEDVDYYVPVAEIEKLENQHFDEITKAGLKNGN
T2 sequence (P0ABJ6 whole entry, further chain): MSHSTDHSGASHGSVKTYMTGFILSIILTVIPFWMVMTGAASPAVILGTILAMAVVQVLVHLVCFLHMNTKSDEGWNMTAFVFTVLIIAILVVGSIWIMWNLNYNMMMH
T2 sequence (P0ABJ3 whole entry, stated change not applied, further chain): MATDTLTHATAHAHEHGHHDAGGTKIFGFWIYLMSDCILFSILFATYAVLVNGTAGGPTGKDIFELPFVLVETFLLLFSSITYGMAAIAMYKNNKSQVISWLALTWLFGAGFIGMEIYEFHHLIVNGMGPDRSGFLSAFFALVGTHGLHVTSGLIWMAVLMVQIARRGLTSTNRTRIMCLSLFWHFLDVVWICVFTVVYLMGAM
T2 sequence (P0ABJ1 25-315, further chain): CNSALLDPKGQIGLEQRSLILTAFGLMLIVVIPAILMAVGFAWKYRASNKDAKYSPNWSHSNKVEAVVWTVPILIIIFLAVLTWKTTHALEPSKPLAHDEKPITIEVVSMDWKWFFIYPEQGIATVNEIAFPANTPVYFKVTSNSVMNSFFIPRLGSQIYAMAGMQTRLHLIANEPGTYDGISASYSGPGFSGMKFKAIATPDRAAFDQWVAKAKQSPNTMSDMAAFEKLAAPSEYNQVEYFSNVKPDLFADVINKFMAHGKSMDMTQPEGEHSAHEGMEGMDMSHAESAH
For assay [6], the target named is T3, cytochrome bo3 D188N (Escherichia coli, UniProt P0ABI8, D188N). Put plainly: HQNO binding monitored by fluorescence anisotropy. Details: species or system E. coli. Conditions: read-out: Kd HQNO.
T3 sequence (P0ABI8 whole entry D188N): as the sequence (P0ABI8 whole entry D188A) above, with A188N counted along it
T3 sequence (P0ABJ3 whole entry, stated change not applied, further chain): as the sequence (P0ABJ3 whole entry, stated change not applied, further chain) above
T3 sequence (P0ABJ6 whole entry, further chain): as the sequence (P0ABJ6 whole entry, further chain) above
T3 sequence (P0ABJ1 25-315, further chain): as the sequence (P0ABJ1 25-315, further chain) above
The target in assay [7] is T4, cytochrome bo3 R257Q (Escherichia coli, UniProt P0ABI8, R257Q). Put plainly: HQNO binding monitored by fluorescence anisotropy. Details: species or system E. coli. Conditions: read-out: Kd HQNO.
T4 sequence (P0ABJ1 25-315): as the sequence (P0ABJ1 25-315, further chain) above
T4 sequence (P0ABI8 whole entry R257Q): as the sequence (P0ABI8 whole entry D188A) above, with A188D, R257Q counted along it
T4 sequence (P0ABJ3 whole entry, further chain): as the sequence (P0ABJ3 whole entry, stated change not applied, further chain) above
T4 sequence (P0ABJ6 whole entry, further chain): as the sequence (P0ABJ6 whole entry, further chain) above
In assay [8] the target is cytochrome bo3 W^II136A (Escherichia coli, UniProt P0ABI8). Put plainly: HQNO binding monitored by fluorescence anisotropy. Details: species or system E. coli. Conditions: read-out: Kd HQNO.
Sequence of cytochrome bo3 W^II136A (Escherichia coli, UniProt P0ABI8) (P0ABJ6 whole entry): as the sequence (P0ABJ6 whole entry, further chain) above
Sequence of cytochrome bo3 W^II136A (Escherichia coli, UniProt P0ABI8) (P0ABJ3 whole entry, further chain): as the sequence (P0ABJ3 whole entry, stated change not applied, further chain) above
Sequence of cytochrome bo3 W^II136A (Escherichia coli, UniProt P0ABI8) (P0ABI8 whole entry): as the sequence (P0ABI8 whole entry D188A) above, with A188D counted along it
Sequence of cytochrome bo3 W^II136A (Escherichia coli, UniProt P0ABI8) (P0ABJ1 25-315 W136A, further chain): as the sequence (P0ABJ1 25-315, further chain) above, with W112A counted along it
The target of assay [9] is cytochrome bo3 H98S (Escherichia coli, UniProt P0ABI8, H98S). Put plainly: HQNO binding monitored by fluorescence anisotropy. Conditions: read-out: Kd HQNO. Further details: species or system E. coli.
Sequence of cytochrome bo3 H98S (P0ABI8 whole entry H98S): as the sequence (P0ABI8 whole entry D188A) above, with H98S, A188D counted along it
Sequence of cytochrome bo3 H98S (P0ABJ3 whole entry, further chain): as the sequence (P0ABJ3 whole entry, stated change not applied, further chain) above
Sequence of cytochrome bo3 H98S (P0ABJ6 whole entry, further chain): as the sequence (P0ABJ6 whole entry, further chain) above
Sequence of cytochrome bo3 H98S (P0ABJ1 25-315, further chain): as the sequence (P0ABJ1 25-315, further chain) above
In assay [10] the target is T2, cytochrome bo3 D188A. Put plainly: steady state ubiquinol-1 oxidase activity. The assay is classed as biochemical, E. coli. Conditions: read-out: KM UQ1H2.
Assay [11] addresses T3, cytochrome bo3 D188N. Put plainly: steady state ubiquinol-1 oxidase activity. The assay is classed as biochemical, E. coli. Conditions: read-out: KM UQ1H2.
The target of assay [12] is T4, cytochrome bo3 R257Q. Put plainly: steady state ubiquinol-1 oxidase activity. Conditions: read-out: KM UQ1H2. The assay is classed as biochemical, E. coli.
The target in assay [13] is cytochrome bo3 W^II136A (Escherichia coli, UniProt P0ABI8+P0ABJ1, W136A). Put plainly: steady state ubiquinol-1 oxidase activity. Conditions: read-out: KM UQ1H2. The assay is classed as biochemical, E. coli.
Sequence of cytochrome bo3 W^II136A (Escherichia coli, UniProt P0ABI8+P0ABJ1, W136A) (P0ABI8 whole entry): as the sequence (P0ABI8 whole entry D188A) above, with A188D counted along it
Sequence of cytochrome bo3 W^II136A (Escherichia coli, UniProt P0ABI8+P0ABJ1, W136A) (P0ABJ6 whole entry, further chain): as the sequence (P0ABJ6 whole entry, further chain) above
Sequence of cytochrome bo3 W^II136A (Escherichia coli, UniProt P0ABI8+P0ABJ1, W136A) (P0ABJ1 25-315 W136A): as the sequence (P0ABJ1 25-315, further chain) above, with W112A counted along it
Sequence of cytochrome bo3 W^II136A (Escherichia coli, UniProt P0ABI8+P0ABJ1, W136A) (P0ABJ3 whole entry, further chain): as the sequence (P0ABJ3 whole entry, stated change not applied, further chain) above

Molecules are shown by their SMILES. “And” between values parts separate entries of the source, which are not always exact repeats. Equal entries are not always repeated. Where two headings read alike, the source gives them in different places.

T1 sequence (P0ABJ1 25-315): as the sequence (P0ABJ1 25-315, further chain) above
T1 sequence (P0ABJ3 whole entry, further chain): as the sequence (P0ABJ3 whole entry, stated change not applied, further chain) above
T1 sequence (P0ABJ6 whole entry, further chain): as the sequence (P0ABJ6 whole entry, further chain) above
T1 sequence (P0ABI8 whole entry): as the sequence (P0ABI8 whole entry D188A) above, with A188D counted along it
Sequence of wild type cytochrome bo3 (no bound Q8) (P0ABJ3 whole entry): as the sequence (P0ABJ3 whole entry, stated change not applied, further chain) above
Sequence of wild type cytochrome bo3 (no bound Q8) (P0ABJ1 25-315, further chain): as the sequence (P0ABJ1 25-315, further chain) above
Sequence of wild type cytochrome bo3 (no bound Q8) (P0ABI8 whole entry): as the sequence (P0ABI8 whole entry D188A) above, with A188D counted along it
Sequence of wild type cytochrome bo3 (no bound Q8) (P0ABJ6 whole entry, further chain): as the sequence (P0ABJ6 whole entry, further chain) above

As for `CCCCCCCCCCc1c(C)c(=O)c2ccccc2n1O` [AC1-10, aurachin C1-10], the pattern of inhibition entry in assay [1] is given as “competitive”. Besides, in [2], the “effect on formation of the semiquinone at the QH-site (EPR signal)” value is given as “prevents formation of the semiquinone EPR signal”.
As for `CCCCCCCc1cc(=O)c2ccccc2n1O` [HQNO], the pattern of inhibition result in assay [1] is “noncompetitive”. The Ki (in general, a dissociation constant, usually derived from enzyme kinetics or from competition with a known ligand) in [1] (read-out: Ki, inhibition of ubiquinol-1 oxidase activity by HQNO, coupled assay, enzyme with ubiquinone-8 bound to the QH site) came to 0.74 µM. Besides, the Kd (in general, the concentration at which binding is half-saturated) was found to be 4.1 µM in assay [3] (wild type + 300 μM Q1); 6.8 µM in [3] (wild type + 1500 μM Q1); 4 µM in [3] (wild type, one equivalent of ubiquinone-8 bound, 1 μM HQNO, pH 8.3); 5.8 µM in assay [4]; 5 µM in assay [5]; 4 µM in assay [6]. The equilibrium dissociation constant (Kd) was determined as 4 µM in assay [7], 4.1 µM in assay [8] and 3.6 µM in [9]. Further, in [3] (wild type with ubiquinone-8 bound), the “number of HQNO binding sites (best fit, independent sites model)” value is 1.1 and 1. For the same compound, in [2], the “effect on formation of the semiquinone at the QH-site (EPR signal)” value is “prevents formation of the semiquinone”.
For the compound `COc1c(O)c(C)c(CC=C(C)C)c(O)c1OC` [UQ1H2, ubiquinol-1], the Km (commonly the concentration of substrate that gives half-maximal velocity) was determined as 53 µM in assay [1] (read-out: KM UQ1H2, wild type); 56 µM in assay [10]; 52 µM in assay [11]; 60 µM in assay [12]; 63 µM in assay [13].
